This is an account of results in ChEMBL document CHEMBL1914325, “Largazole and analogues with modified metal-binding motifs targeting histone deacetylases: synthesis and biological evaluation” (2011).

The structures appear in SMILES notation. Active and inactive are the calls of the source. The rule behind the calls is not given here.

Assay [1] has as its target Histone deacetylase 1 (Homo sapiens) (UniProt Q13547). The assay can be described thus: Inhibition of recombinant HDAC1 at 1 uM after 1 hr by fluorimetric assay. In a few lines:
(§1)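 Fluor de Lys fluorimetric deacetylase assay run per the kit protocol. Inhibitor, enzyme and substrate were incubated 1 h, then developer was added and incubated before reading. Recombinant HDAC1 or HDAC6 was tested at 1 µM inhibitor; HeLa nuclear extract served as the class 1/2 HDAC source. Analogue + substrate + developer was the signal control. Three experiments, each in triplicate; SD of triplicates.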

Assay [2] shares this target. Description: Inhibition of HDAC1 from human HeLa nuclear extract after 1 hr by fluorimetric assay. In a few lines:
as §1

In assay [3] the target is T1, Protein deacetylase HDAC6 (Homo sapiens) (UniProt Q9UBN7).
T1 sequence (whole entry): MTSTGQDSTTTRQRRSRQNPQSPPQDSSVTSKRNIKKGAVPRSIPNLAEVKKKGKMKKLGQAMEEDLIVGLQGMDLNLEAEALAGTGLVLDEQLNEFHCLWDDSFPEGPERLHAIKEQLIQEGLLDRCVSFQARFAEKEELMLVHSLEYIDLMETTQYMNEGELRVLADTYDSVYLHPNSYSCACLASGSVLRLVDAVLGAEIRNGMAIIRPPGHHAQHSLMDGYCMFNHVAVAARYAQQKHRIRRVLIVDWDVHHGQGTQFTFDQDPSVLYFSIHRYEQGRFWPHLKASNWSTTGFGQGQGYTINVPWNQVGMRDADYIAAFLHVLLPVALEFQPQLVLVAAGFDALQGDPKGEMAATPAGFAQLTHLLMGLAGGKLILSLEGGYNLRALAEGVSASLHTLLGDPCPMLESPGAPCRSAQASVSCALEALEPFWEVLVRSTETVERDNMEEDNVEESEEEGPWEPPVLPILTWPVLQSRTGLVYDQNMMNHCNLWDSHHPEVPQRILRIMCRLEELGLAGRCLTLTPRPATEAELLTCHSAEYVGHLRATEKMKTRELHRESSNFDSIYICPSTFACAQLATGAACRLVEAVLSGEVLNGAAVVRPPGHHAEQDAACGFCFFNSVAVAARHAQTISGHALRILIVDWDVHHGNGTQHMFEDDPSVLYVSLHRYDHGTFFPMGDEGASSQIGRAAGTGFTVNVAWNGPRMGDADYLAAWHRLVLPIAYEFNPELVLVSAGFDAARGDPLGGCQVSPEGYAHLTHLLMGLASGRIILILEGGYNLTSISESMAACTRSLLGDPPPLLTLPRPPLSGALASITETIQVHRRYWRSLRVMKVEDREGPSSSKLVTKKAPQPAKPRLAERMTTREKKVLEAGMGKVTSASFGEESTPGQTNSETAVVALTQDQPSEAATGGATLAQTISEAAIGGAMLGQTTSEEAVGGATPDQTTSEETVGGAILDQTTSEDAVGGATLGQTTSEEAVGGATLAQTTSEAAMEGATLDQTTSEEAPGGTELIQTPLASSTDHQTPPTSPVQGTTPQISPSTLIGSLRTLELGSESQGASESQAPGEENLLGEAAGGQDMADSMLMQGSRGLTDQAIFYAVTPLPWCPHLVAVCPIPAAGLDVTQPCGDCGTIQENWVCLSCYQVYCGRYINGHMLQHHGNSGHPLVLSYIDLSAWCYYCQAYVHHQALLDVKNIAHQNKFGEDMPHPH
The assay can be described thus: Inhibition of recombinant human HDAC6 after 1 hr by fluorimetric assay.

Assay [4] concerns HCT-116. Description: Growth inhibition of human HCT116 cells after 96 hrs by MTS assay. The conditions noted are these: HCT-116, 96 h. The format is functional. In outline:
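HCT116 cells seeded at 3 × 10^4 cells/well in quadruplicate and allowed to attach overnight. Medium then replaced with fresh medium containing compound (10 nM, 100 nM, 1 µM, 5 µM). Cells incubated 96 h at 37 °C, 5% CO2. MTS reagent (CellTiter 96 One Solution) added for 1.5 h at 37 °C, then absorbance read at 490 nm. GI50 estimated from the growth curves.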
Background: Formazan colour is commonly taken as a measure of viable cells.

Assay [5] deals with T1, Protein deacetylase HDAC6 (Homo sapiens). The assay can be described thus: Inhibition of HDAC6 in human HCT116 cells assessed as increase in alpha tubulin acetylation at 0.01 to 1 uM after 24 hrs by Western blot analysis. The format is cell-based. As to conditions: HCT-116. In a few lines:
(§2)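 HCT116 cells treated 24 h with 10 nM, 100 nM or 1 µM compound, with DMSO as vehicle control. Acetylation of histone or α-tubulin was measured by Western blot of whole-cell lysates, detected with infrared dye-conjugated secondary antibodies and infrared scanning.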
(Immunoblotting shows a protein as a band on a membrane.)

Assay [6] deals with Histone deacetylase 1 (Homo sapiens) (UniProt Q13547). The conditions noted are these: HCT-116, 100 nM.
Sequence of Histone deacetylase 1 (Homo sapiens) (Q13547 whole entry): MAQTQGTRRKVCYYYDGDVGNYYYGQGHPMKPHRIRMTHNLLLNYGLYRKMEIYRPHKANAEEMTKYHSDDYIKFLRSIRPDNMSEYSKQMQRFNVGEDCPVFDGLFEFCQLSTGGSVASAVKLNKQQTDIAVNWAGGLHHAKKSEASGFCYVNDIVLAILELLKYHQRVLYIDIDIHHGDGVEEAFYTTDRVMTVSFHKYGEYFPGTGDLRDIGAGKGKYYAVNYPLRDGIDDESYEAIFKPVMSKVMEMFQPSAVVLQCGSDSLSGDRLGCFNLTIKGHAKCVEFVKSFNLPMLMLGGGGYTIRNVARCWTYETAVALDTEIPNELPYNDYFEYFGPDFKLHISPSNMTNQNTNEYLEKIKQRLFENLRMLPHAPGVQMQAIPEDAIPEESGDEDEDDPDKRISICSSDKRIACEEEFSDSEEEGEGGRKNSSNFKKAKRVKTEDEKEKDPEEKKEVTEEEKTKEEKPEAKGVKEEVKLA
For assay [7] the target is unchanged. Description: Inhibition of HDAC1 in human HCT116 cells assessed as increase in histone H3 acetylation at 10 nM after 24 hrs by Western blot analysis. The format is cell-based. As to conditions: HCT-116. In a few lines:
as §2

Assay [8] concerns the target T1, Protein deacetylase HDAC6 (Homo sapiens). The assay can be described thus: Inhibition of recombinant HDAC6 at 1 uM after 1 hr by fluorimetric assay. In a few lines: as §1
Assay [9] concerns the target Histone deacetylase 1 (Homo sapiens) (UniProt Q13547). The assay can be described thus: Inhibition of HDAC1 in human HCT116 cells assessed as increase in histone H3 acetylation at 1 uM after 24 hrs by Western blot analysis. The class given is cell-based. The conditions noted are these: HCT-116. In a few lines:
as §2

Assay [10] concerns HCT-116. The assay can be described thus: Growth inhibition of human HCT116 cells at 5 uM after 96 hrs by MTS assay. The format is functional, cell-based. In a few lines:
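HCT116 cells seeded at 3 × 10^4 cells/well in quadruplicate and left to attach overnight. Medium was replaced with fresh medium containing compound at 10 nM, 100 nM, 1 µM or 5 µM, then incubated 96 h at 37 °C in 5% CO2. MTS reagent was added for 1.5 h at 37 °C and absorbance read at 490 nm.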

One may read the inhibition as the change of the read-out against control, counted positive when it falls. The GI50 is the concentration giving 50% growth inhibition. A higher GI50 goes with less potent growth inhibition. Take `CCCCCCCC(=O)SCC/C=C/[C@@H]1CC(=O)NCc2nc(cs2)C2=N[C@@](C)(CS2)C(=O)N[C@@H](C(C)C)C(=O)O1` [LARGAZOLE]: the inhibition entry in assay [1], in assay [2], in assay [3] and in [6] was “Active” throughout. Moreover, growth in the assay on HCT-116 [4] was halved (GI50) at 0.01 µM. Moreover, the inhibition entry in [5] and in [7] was “inactive” each time. For the same compound, in assay [8], the inhibition was determined as 50%.

In the case of `CC(C)[C@@H]1NC(=O)[C@]2(C)CSC(=N2)c2csc(n2)CNC(=O)C[C@@H](/C=C/CCSCc2ccccn2)OC1=O`, the figures for the inhibition in assay [1] and in assay [8] were 80% and 50%, respectively. Further, the inhibition entry in assay [2], in assay [3] and in assay [9] was “Active” in each case. Moreover, the GI50 with HCT-116 [4] was determined as 1 µM. Besides, the inhibition entry in assay [5] and in [7] was “inactive” each time.

Take `CC(C)[C@@H]1NC(=O)[C@]2(C)CSC(=N2)c2csc(n2)CNC(=O)C[C@@H](/C=C/CCSCc2cccs2)OC1=O`: the inhibition in assay [1] was 80%; in [8], 50%. Besides, the inhibition result in assay [2], in [3] and in assay [9] was “Active” in each case. Besides, the inhibition result in assay [5] and in [7] was “inactive” in each case. Besides, the “growth inhibition (GI)” value in the assay with HCT-116 [10] was “Active”.

Take `CC(C)[C@@H]1NC(=O)[C@]2(C)CSC(=N2)c2csc(n2)CNC(=O)C[C@@H](/C=C/CCSCc2ccccc2O)OC1=O`: the inhibition in assay [1] came to 30%; in assay [8], 50%. Also, the inhibition result in assay [2] and in assay [3] was “Active” throughout. For the same compound, the inhibition result in assay [5] and in assay [7] was “inactive” each time. Moreover, the “growth inhibition (GI)” value with HCT-116 [10] was “Active”.
